Source: PubChem BioAssay (The Scripps Research Institute Molecular Screening Center)
Rows were chosen to be rich in hits. Some 3.6% of all compounds tested hit in one or more screens of this group.
pPAFAH inh: pPAFAH (human) enzyme inhibition | 330,000 compounds, 1.5% hits | Q13093 | recombinant pPAFAH, FP-rhodamine probe fluorescence polarization | inhibition, % at 3.39 µM;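 active = inhibition above the mean inhibition across the screen plus 3 SD, cut at about 25% in these data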;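 also: inhibitors block binding of the rhodamine activity-based probe so polarization drops; 0% = enzyme with DMSO and 100% = wells lacking pPAFAH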
Target sequence (Q13093 whole entry, looked up): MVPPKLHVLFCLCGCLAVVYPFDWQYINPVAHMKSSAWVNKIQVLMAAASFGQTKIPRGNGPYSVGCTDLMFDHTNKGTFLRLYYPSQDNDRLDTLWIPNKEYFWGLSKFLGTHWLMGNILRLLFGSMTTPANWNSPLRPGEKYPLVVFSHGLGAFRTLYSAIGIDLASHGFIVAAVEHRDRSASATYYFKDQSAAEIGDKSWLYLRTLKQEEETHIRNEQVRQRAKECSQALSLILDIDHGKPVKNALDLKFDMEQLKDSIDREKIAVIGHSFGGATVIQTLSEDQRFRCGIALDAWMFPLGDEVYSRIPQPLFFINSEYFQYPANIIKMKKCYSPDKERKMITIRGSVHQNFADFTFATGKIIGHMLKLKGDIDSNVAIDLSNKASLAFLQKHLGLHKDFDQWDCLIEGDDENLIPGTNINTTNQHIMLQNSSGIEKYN
IMP-1 inh: inhibitors of Pseudomonas aeruginosa IMP-1 metallo-beta-lactamase. AID 1556. purified IMP-1, nitrocefin hydrolysis, epi-absorbance fluorescence. inhibition, % at 5.6 µM. 290,000 compounds, 0.45% hits;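 active = inhibition above the mean plus 3 SD of all compounds in the same screening run, cut at about 4.5% in these data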;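 also: 0% = IMP-1 with DMSO and 100% = DMSO wells lacking enzyme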
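System: Purified IMP-1 | Read-out basis: Percent enzyme inhibition | Controls: IMP-1 with DMSO as 0%, enzyme-free DMSO as 100% | Replicates: One well per compound | Doses: 5.6 µM nominal single concentration | Detection: Epi-absorbance fluorescence, 480 nm excitation, 530 nm emission | Incubation: 25 °C, 15 min preincubation, 25 min reaction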
PAFAH1B2 FP inh: inhibitors of human PAFAH1B2; P68402; recombinant PAFAH1B2, FP-rhodamine activity probe, fluorescence polarization; inhibition, % at 3.39 µM; 340,000 compounds, 1.2% hits;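 active = inhibition above the mean of all tested compounds plus 3 SD, cut at about 24% in these data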;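 also: 0% = enzyme with DMSO and 100% = wells lacking PAFAH1B2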
PAFAH1B3 inh: PAFAH1B3 (human) inhibition; 340,000 compounds, 0.28% hits; inhibition, % at 3.39 µM; recombinant PAFAH1B3, FP-rhodamine probe, fluorescence polarization;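 active = inhibition above the screen-wide average of all tested compounds plus 3 SD, cut at about 25% in these data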;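 also: 0% = enzyme with DMSO only and 100% = wells lacking PAFAH1B3 protein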
Target sequence (Q15102 whole entry, looked up): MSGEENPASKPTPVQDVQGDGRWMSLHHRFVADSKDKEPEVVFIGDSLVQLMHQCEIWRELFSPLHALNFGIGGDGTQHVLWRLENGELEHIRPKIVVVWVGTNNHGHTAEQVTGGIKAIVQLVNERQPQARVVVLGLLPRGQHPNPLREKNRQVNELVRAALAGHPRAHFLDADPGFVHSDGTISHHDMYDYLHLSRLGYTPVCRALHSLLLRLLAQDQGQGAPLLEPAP
VIM-2 inh: inhibitors of Pseudomonas aeruginosa VIM-2 metallo-beta-lactamase; 290,000 compounds, 0.89% hits; AID 1527; purified VIM-2, nitrocefin hydrolysis, epi-absorbance fluorescence; inhibition, % at 5.6 µM;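 active = inhibition above the mean of all tested compounds plus 3 SD, cutoff set per screening run, cut at about 7.5% in these data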;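 also: red hydrolysis product quenches plate fluorescence so inhibitors raise well fluorescence; 0% = enzyme with DMSO and 100% = DMSO without enzyme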
PAFAH2 inh: inhibitors of human PAFAH2. inhibition, % at 3.39 µM. recombinant PAFAH2, FP-rhodamine activity probe, fluorescence polarization. 340,000 compounds, 0.99% hits. Q99487;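 active = inhibition above the mean over all tested compounds plus 3 SD, cut at about 30% in these data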;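 also: inhibitors block probe labeling of enzyme so polarization drops; 0% = enzyme with DMSO and 100% = wells lacking PAFAH2 protein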
PAFAH2 confirm: PAFAH2 (human) inhibition, confirmed | shares compounds with PAFAH2 inh | inhibition, % at 3.39 µM | 2,300 compounds, 65% hits | recombinant PAFAH2, FP-rhodamine activity probe, fluorescence polarization;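 active = mean inhibition over three repeats above a set limit taken from the earlier primary screen, cut at about 30% in these data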;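 also: inhibitor blocks binding of rhodamine activity probe so polarization falls; 0% = enzyme with DMSO and 100% = wells lacking PAFAH2 protein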
Active calls of the source: *; x = not tested or not shown.

SMILES | pPAFAH inh | IMP-1 inh | PAFAH1B2 FP inh | PAFAH1B3 inh | VIM-2 inh | PAFAH2 inh | PAFAH2 confirm
NC(=O)Cn1c(=O)n(Cc2ccccc2)c(=O)c2cccnc21 | 3 | -2 | 4 | 5 | -3 | 6 | x
O=C(COC(=O)CNC(=O)c1ccccc1F)NC1CC1 | 4 | x | 1 | 2 | x | 1 | x
O=C(COC(=O)c1ccc(F)cc1)NCC1CCCCC1 | 7 | x | 1 | 3 | x | 77* | 60*
C(=NN=C(NN=Cc1cccs1)NN=Cc1cccs1)c1cccs1 | x | x | 1 | 3 | x | -4 | x
O=C(COC(=O)c1cc(-c2cccs2)nn1-c1ccccc1)Nc1cccc([N+](=O)[O-])c1 | 3 | -3 | -4 | -6 | 0 | 32* | 39*
CCCC(Oc1ccc(Br)cc1)c1nc2c3cc(OC)c(OC)cc3nc(=S)n2[nH]1 (configuration not stated) | 10 | -2 | 15 | 13 | -3 | 33* | 22
NS(=O)(=O)c1cccc(NC(=O)COC(=O)c2ccccc2SCC(=O)N2CCCC2)c1 | 3 | x | 1 | 17 | x | 40* | 36*
O=C(OCc1nc2ccccc2[nH]1)C12CC3CC(CC(C3)C1)C2 | 2 | -5 | 9 | -7 | -3 | 57* | 49*
O=c1c(O[C@H]2O[C@@H](CO)[C@H](O)[C@@H](O)[C@@H]2O)c(-c2ccc(O)cc2)oc2cc(O)cc(O)c12 | -3 | x | 3 | 2 | x | 2 | x
CN(C(=O)c1ccc(NC(=O)Cc2cccc(NC(=O)C3CCCN(C(=O)C4CCC4)C3)c2)cc1)C1CCCC1 (configuration not stated) | 2 | x | 15 | 10 | x | -2 | x
O=C(O)Cn1cc(C(=S)N2CCOCC2)c2ccccc21 | 1 | -1 | 6 | -2 | 2 | -1 | x
COc1ccc2nc(NN=C(C)c3ccccn3)cc(C)c2c1 | x | x | 2 | 5 | x | 5 | x
COc1cccc(-c2nc3ccccc3c(=O)o2)c1 | -7 | -3 | 3 | 4 | -5 | 68* | 73*
Cc1ccc(C)c(OCCC(=O)OCC(=O)NC2CCCC2)c1 | 21 | x | 2 | 0 | x | 5 | x
Cc1cccc(C)c1NC(=O)CN1C(=O)S/C(=C\c2cccn2-c2cccc(C(=O)O)c2)C1=O | 2 | -1 | 3 | 3 | -1 | 12 | x
CN(C)S(=O)(=O)c1cccc(NC(=S)N/N=C/c2cc(Br)ccc2O)c1 | 20 | -2 | 9 | 20 | 3 | 34* | 20
Cc1cnnc2c1-c1no[n+]([O-])c1CC2 | 2 | -4 | 2 | 7 | -2 | 12 | x
CCN(CC)c1ccc(C(=O)OCC(=O)Nc2ncccn2)cc1 | 24 | x | 6 | 9 | x | 77* | 70*
O=C(COC(=O)/C=C/c1cccc(Cl)c1)NCCc1ccc(Cl)cc1Cl | 8 | -3 | 1 | 8 | -1 | 42* | 44*
COC(=O)C=C1CCC2C3CC(F)C4(O)CC(=O)CCC4(C)C3C(=O)CC12C (configuration not stated) | x | x | 3 | 3 | x | 7 | x
Cc1cc(/C=C2\SC(N)=NC2=O)c(C)n1-c1ccccc1 | 7 | 0 | 0 | -4 | -2 | 49* | 33*
Cc1cc(C)cc(C(=O)NC(CC(N)=O)c2ccc(NCCN3CCCC3)c([N+](=O)[O-])c2)c1 (configuration not stated) | -9 | -1 | 0 | 10 | 0 | 1 | x
O=C(COC(=O)c1ccc(Br)cc1)NCCC1=CCCCC1 | 19 | -2 | 3 | 8 | -1 | 31* | 32*
COc1ccccc1NC(=O)COC(=O)/C=C/c1ccc(OC)c(OC)c1 | 4 | x | 5 | 8 | x | 37* | 22
O=C(CCNC(=O)c1ccco1)Nc1ccc(Cl)c(C(F)(F)F)c1 | -3 | -2 | 9 | 3 | 1 | 1 | x
SMILES | pPAFAH inh | IMP-1 inh | PAFAH1B2 FP inh | PAFAH1B3 inh | VIM-2 inh | PAFAH2 inh | PAFAH2 confirm
COc1cc(C2c3c(c(C)c(C)oc3=O)Oc3c(C)c(C)oc(=O)c32)ccc1OS(=O)(=O)c1ccc(C)cc1 | 3 | x | -4 | 4 | x | -5 | x
Cc1ncsc1CCSc1n[nH]c(=O)n1-c1ccccc1 | 2 | 0 | 7 | 0 | 1 | 5 | x
O=C(CCS(=O)(=O)c1ccc(Cl)cc1)N1CCN(S(=O)(=O)c2cccs2)CC1 | 5 | -2 | 10 | 18 | -2 | 51* | 40*
Cc1nc(-c2ccccc2)nc2[nH]ccc(=O)c12 | 6 | -5 | 3 | 5 | -5 | -9 | x
Cc1cccc(NC(=O)CCCN2C(=O)C(c3ccccc3)Oc3cccnc32)c1C (configuration not stated) | -4 | 1 | 3 | -4 | 0 | -2 | x
CCOC(=O)C1CCCN(C(=O)c2cccc(S(=O)(=O)N(C)c3ccc(C)cc3)c2)C1 (configuration not stated) | 3 | x | 3 | 7 | x | 4 | x
COc1cccc(C(=O)COC(=O)c2ccc(NC(C)=O)cc2)c1 | -3 | -1 | 4 | 8 | 0 | 37* | 32*
Cc1ccc(C(=O)OCC(=O)Nc2ccc3c(c2)OCO3)cc1S(=O)(=O)N1CCOCC1 | 21 | 0 | -2 | 4 | -2 | 74* | 76*
O=C(O)C(SC(C(=O)O)c1ccccc1)c1ccccc1 (configuration not stated) | x | x | 1 | 5 | x | 2 | x
CCOC(=O)c1ccc(-c2ccc(-c3cc(=O)oc4cc(OC)c(OC)c(OC)c34)cc2)cc1 | 4 | x | 2 | 8 | x | 3 | x
CCn1c(C)nc2cc(C(=O)OC(C(F)(F)C(F)F)C(F)(F)C(F)F)ccc21 | 24 | -1 | 14 | 7 | -2 | 90* | 79*
COc1ccc(-n2c(CCc3ccccc3)nnc2SCC(=O)NCc2ccccc2)cc1 | 11 | 1 | 6 | -4 | -2 | 1 | x
CN(Cc1ccco1)C(=O)c1cc2c(s1)-c1ccc(Cl)cc1S(=O)(=O)C2 | 2 | -2 | -1 | 3 | 3 | 51* | -10
O=C(COC(=O)C1=COCCO1)Nc1cc(S(=O)(=O)N2CCCCC2)ccc1Cl | 7 | -3 | 2 | 7 | -5 | 57* | 41*
CC1(C)CC(=O)C=C(N=CC2=C(O)CC(C)(C)CC2=O)C1 | 2 | -3 | 2 | -4 | -3 | 33* | 7
CCCNC(=O)C(Cc1cccc(OC)c1)NC(=O)c1ccc(C(C)(C)C)cc1 (configuration not stated) | -8 | x | 10 | 5 | x | -13 | x
Cc1cccc2sc(NC(=O)C3CCCO3)nc12 (configuration not stated) | 7 | -4 | 0 | 2 | -3 | -6 | x
Cc1ccc(C)c(NC(=O)CN(C)C(=O)c2cc(-c3cccs3)nn2-c2ccccc2)c1 | 8 | -3 | 8 | 1 | -2 | 33* | 0
COc1cc(SC)ccc1C(=O)OCC(=O)NCC(C)C | 13 | -1 | 2 | 13 | -1 | 45* | 28
O=C(COC(=O)/C=C/c1cccc(F)c1)NC(=O)NC1CCCC1 | -4 | x | 5 | 6 | x | 19 | x
